Test results reported in ChEMBL document CHEMBL4831507, “Development of FABP4/5 inhibitors with potential therapeutic effect on type 2 Diabetes Mellitus” (Eur J Med Chem, 2021).
pIC50: −log10 of the molar value. The source made the active and inactive calls. The calls are words filed in the database; no cut-off is given here.

Columns and labels:
[1] = molecular target: T1, Fatty acid-binding protein, adipocyte (Homo sapiens, UniProt P15090); assay: Displacement of 1,8-ANS from FABP4 (unknown origin) at 25 uM incubated for 3 mins by fluorescence based analysis relative to control
Procedure, shortened: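 Single-concentration percent inhibition in the 1,8-ANS displacement assay with FABP4. Compound incubated with protein and probe in phosphate buffer for 3 min at room temperature; fluorescence read at ex 370/em 470 nm.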
Target sequence in this assay (P15090 2-132 limits assumed): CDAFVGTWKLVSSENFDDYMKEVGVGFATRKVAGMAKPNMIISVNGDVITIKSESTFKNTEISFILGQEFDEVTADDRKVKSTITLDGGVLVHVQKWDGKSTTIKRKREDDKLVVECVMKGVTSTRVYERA

[2] = molecular target: Fatty acid-binding protein 5 (Homo sapiens, UniProt Q01469); assay: Displacement of 1,8-ANS from FABP5 (unknown origin) incubated for 3 mins by fluorescence based analysis
Fatty acid-binding protein 5, sequence (Q01469 whole entry): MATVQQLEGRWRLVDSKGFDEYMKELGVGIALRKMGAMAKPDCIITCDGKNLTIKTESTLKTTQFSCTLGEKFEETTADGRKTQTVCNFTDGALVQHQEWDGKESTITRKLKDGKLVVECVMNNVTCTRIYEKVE

Homo sapiens [3] = species on record: Homo sapiens; assay: Selectivity ratio of IC50 for FABP3 (unknown origin) to IC50 for FABP5 (unknown origin)
Procedure, shortened: (§1)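 1,8-ANS displacement using purified recombinant FABP3, FABP4 or FABP5. Compound incubated with protein and 1,8-ANS in phosphate buffer for 3 min at room temperature. Fluorescence read at ex 370/em 470 nm. IC50 by nonlinear regression, mean ± SD of three independent experiments.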

[4] = molecular target: T1, Fatty acid-binding protein, adipocyte; assay: Displacement of 1,8-ANS from FABP4 (unknown origin) incubated for 3 mins by fluorescence based analysis; procedure, shortened: as §1
Target sequence in this assay (P15090 whole entry): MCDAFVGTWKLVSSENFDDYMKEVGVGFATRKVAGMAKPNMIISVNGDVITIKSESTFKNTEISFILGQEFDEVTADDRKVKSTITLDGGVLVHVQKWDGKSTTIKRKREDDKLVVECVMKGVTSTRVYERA

[5] = molecular target: Fatty acid-binding protein, heart (Homo sapiens, UniProt P05413); assay: Displacement of 1,8-ANS from FABP3 (unknown origin) incubated for 3 mins by fluorescence based analysis; procedure, shortened: as §1
Fatty acid-binding protein, heart, sequence (P05413 whole entry): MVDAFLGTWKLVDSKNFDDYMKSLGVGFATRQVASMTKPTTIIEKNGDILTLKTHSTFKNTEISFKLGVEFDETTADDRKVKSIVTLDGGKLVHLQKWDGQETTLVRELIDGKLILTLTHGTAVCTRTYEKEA

3T3-L1 [6] = assay: Cytotoxicity against mouse 3T3-L1 cells assessed as reduction in cell viability at 100 uM incubated for 24 hrs by CCK8 assay; assay type: cell-based; settings: 3t3-l1, 24 h
Homo sapiens [7] = species on record: Homo sapiens; assay: Selectivity ratio of IC50 for FABP3 (unknown origin) to IC50 for FABP4 (unknown origin); procedure, shortened: as §1
[8] = Metabolic stability in mouse liver microsomes assessed as half life at 0.1 uM preincubated for 10 mins followed by NADPH addition and measured for 60 mins by LC-MS/MS analysis; assay type: ADME, Microsome; settings: time 70 min
Procedure, shortened: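 Mouse liver microsomes 0.33 mg/mL in 0.1 M Tris pH 7.4 with 5 mM MgCl₂, 0.01% DMSO and 0.005% BSA. Compound final […]. Preincubated 10 min at 37 °C; reaction started with 1 mM NADPH. Samples at 0, 7, 17, 30 and 60 min quenched with cold methanol, then analysed by LC-MS/MS.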

3T3-L1 [9] = assay: Anti-lipolytic activity in mouse 3T3-L1 cells assessed as inhibition of forskolin-stimulated glycerol release at 80 uM preincubated for 24 hrs followed by forskolin stimulation for 1 hr; assay type: functional, cell-based; settings: time 25.0 hrs

| SMILES | inhibition [1] [%] | pIC50 [2] | Ratio IC50 (Homo sapiens [3]) | pIC50 [4] | pIC50 [5] | Activity (3T3-L1 [6]) | Ratio IC50 (Homo sapiens [7]) | half-life at 0.1 µM [8] [h] | Activity (3T3-L1 [9]) |
| --- | --- | --- | --- | --- | --- | --- | --- | --- | --- |
| O=C(O)c1cc(NS(=O)(=O)c2ccc(-c3ccc(F)c(Cl)c3)c3ccccc23)ccc1F | 78 | 5.20 | 16.3 | 5.11 | 3.99 | Non-Toxic | 13.1 |  |  |
| CCc1ccccc1-c1cc(S(=O)(=O)Nc2ccc(F)c(CC(=O)O)c2)c2ccccc2c1OC | 63 | 5.49 |  | 4.85 |  |  |  |  |  |
| COc1c(-c2ccccc2Cl)cc(S(=O)(=O)Nc2ccc(F)c(CC(=O)O)c2)c2ccccc12 | 77 | 5.12 |  | 5.10 |  | Non-Toxic |  | 0.718 | Active |
| O=C(O)c1cc(NS(=O)(=O)c2ccc(-c3ccccc3)c3ccccc23)ccc1F | 82 |  |  | 5.32 |  |  |  |  |  |
| COc1c(-c2ccccc2F)cc(S(=O)(=O)Nc2ccc(F)c(CC(=O)O)c2)c2ccccc12 | 87 |  |  | 5.28 |  |  |  |  |  |
| CC(C)c1ccccc1-c1ccc(S(=O)(=O)Nc2ccc(F)c(C(=O)O)c2)c2ccccc12 | 74 | 4.77 |  | 4.92 |  |  |  |  |  |
| O=C(O)c1cc(NS(=O)(=O)c2ccc(-c3ccncc3)c3ccccc23)ccc1F | 52 |  |  |  |  |  |  |  |  |
| COc1c(-c2ccc(F)cc2Cl)cc(S(=O)(=O)Nc2ccc(F)c(CC(=O)O)c2)c2ccccc12 | 90 | 5.22 |  | 5.32 |  | Non-Toxic |  |  |  |
| Cc1noc(C)c1-c1ccc(S(=O)(=O)Nc2ccc(F)c(C(=O)O)c2)c2ccccc12 | 61 |  |  |  |  |  |  |  |  |
| COc1c(-c2ccc(F)c(Cl)c2)cc(S(=O)(=O)Nc2ccc(F)c(CC(=O)O)c2)c2ccccc12 | 88 |  |  | 5.30 |  |  |  |  |  |
| O=C(O)c1cc(NS(=O)(=O)c2ccc(-c3ccc(O)cc3)c3ccccc23)ccc1F | 73 |  |  | 5.08 |  |  |  |  |  |
| O=C(O)c1cc(NS(=O)(=O)c2ccc(-c3ccccc3OC(F)(F)F)c3ccccc23)ccc1F | 74 | 5.09 |  | 4.90 |  |  |  |  |  |
| Cc1cc(F)ccc1-c1ccc(S(=O)(=O)Nc2ccc(F)c(C(=O)O)c2)c2ccccc12 | 85 |  |  | 5.30 |  | Non-Toxic |  | 1.47 | Active |
| Cc1c(Cl)cccc1OCc1[nH]c2nc(-c3ccccc3)nn2c(=O)c1C | 97 |  | 0.08 | 5.20 | 5.71 |  | 0.31 |  |  |
